According to ChEMBL document CHEMBL2440040, “Synthesis of 4″-O-desosaminyl clarithromycin derivatives and their anti-bacterial activities” (2013):

Experiments:
Assay type in all cases: functional
Staphylococcus aureus [1] = assay: Antibacterial activity against methicillin-sensitive Staphylococcus aureus 12-32 by broth microdilution method
How it was run: (§1)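 Strains obtained from the Institute of Medicinal Biotechnology, Academy of Medical Sciences & Peking Union Medical College. MIC determined in vitro by broth microdilution following NCCLS recommendations.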

Streptococcus pneumoniae [2] = assay: Antibacterial activity against erythromycin-resistant Streptococcus pneumoniae 12-6 by broth microdilution method
Staphylococcus aureus [3] = assay: Antibacterial activity against methicillin-sensitive Staphylococcus aureus ATCC 29213 by broth microdilution method; how it was run: as §1
Streptococcus pneumoniae [4] = assay: Antibacterial activity against erythromycin-sensitive Streptococcus pneumoniae 12-8 by broth microdilution method; how it was run: as §1
[5] = tested on: Staphylococcus epidermidis; assay: Antibacterial activity against methicillin-resistant Staphylococcus epidermidis 12-11 by broth microdilution method
[6] = tested on: Staphylococcus epidermidis; assay: Antibacterial activity against methicillin-sensitive Staphylococcus epidermidis 12-5 by broth microdilution method; how it was run: as §1
Streptococcus pneumoniae [7] = assay: Antibacterial activity against erythromycin-sensitive Streptococcus pneumoniae 12-4 by broth microdilution method
Streptococcus pyogenes [8] = assay: Antibacterial activity against erythromycin-resistant Streptococcus pyogenes 11-2 by broth microdilution method
Streptococcus pneumoniae [9] = assay: Antibacterial activity against erythromycin-sensitive Streptococcus pneumoniae 12-1 by broth microdilution method; how it was run: as §1
[10] = tested on: Staphylococcus epidermidis; assay: Antibacterial activity against methicillin-sensitive Staphylococcus epidermidis ATCC 12228 by broth microdilution method; how it was run: as §1
Streptococcus pneumoniae [11] = assay: Antibacterial activity against erythromycin-sensitive Streptococcus pneumoniae 12-14 by broth microdilution method; how it was run: as §1
Streptococcus pneumoniae [12] = assay: Antibacterial activity against erythromycin-resistant Streptococcus pneumoniae 12-5 by broth microdilution method
Streptococcus pneumoniae [13] = assay: Antibacterial activity against erythromycin-sensitive Streptococcus pneumoniae 12-10 by broth microdilution method; how it was run: as §1
[14] = tested on: Staphylococcus epidermidis; assay: Antibacterial activity against methicillin-sensitive Staphylococcus epidermidis 11-20 by broth microdilution method; how it was run: as §1
Streptococcus pyogenes [15] = assay: Antibacterial activity against erythromycin-sensitive Streptococcus pyogenes ATCC 19625 by broth microdilution method; how it was run: as §1
[16] = tested on: Staphylococcus epidermidis; assay: Antibacterial activity against methicillin-resistant Staphylococcus epidermidis 12-4 by broth microdilution method
Staphylococcus aureus [17] = assay: Antibacterial activity against methicillin-resistant Staphylococcus aureus 12-31 by broth microdilution method

Measured: MIC

CC[C@H]1OC(=O)[C@H](C)[C@@H](O[C@H]2C[C@@](C)(OC)[C@@H](O[C@@H]3O[C@H](C)[C@@H](OCc4ccccc4)[C@H](N(C)C)[C@H]3OC(=O)c3ccccc3)[C@H](C)O2)[C@H](C)[C@@H](O[C@@H]2O[C@H](C)C[C@H](N(C)C)[C@H]2O)[C@@](C)(OC)C[C@@H](C)C(=O)[C@H](C)[C@H]2OC(=O)O[C@@]21C
16 µg/mL: Streptococcus pneumoniae [4]
> 32 µg/mL: all other assays above

CC[C@H]1OC(=O)[C@H](C)[C@@H](O[C@H]2C[C@@](C)(OC)[C@@H](O[C@@H]3O[C@H](C)[C@@H](OCc4ccccc4)[C@H](N(C)C)[C@H]3OC(=O)c3ccccc3)[C@H](C)O2)[C@H](C)[C@@H](O[C@@H]2O[C@H](C)C[C@H](N(C)C)[C@H]2O)[C@@](C)(OC)C[C@@H](C)C(=O)[C@H](C)[C@@H](O)[C@]1(C)O
32 µg/mL: Streptococcus pneumoniae [2] | Streptococcus pneumoniae [7] | Streptococcus pneumoniae [11] | Streptococcus pneumoniae [12]
16 µg/mL: Streptococcus pneumoniae [13]
2 µg/mL: Streptococcus pneumoniae [4]
> 32 µg/mL: all other assays above

CC[C@H]1OC(=O)[C@H](C)[C@@H](O[C@H]2C[C@@](C)(OC)[C@@H](O[C@@H]3O[C@H](C)[C@@H](OCc4ccccc4)[C@H](N(C)C)[C@H]3O)[C@H](C)O2)[C@H](C)[C@@H](O[C@@H]2O[C@H](C)C[C@H](N(C)C)[C@H]2O)[C@@](C)(OC)C[C@@H](C)C(=O)[C@H](C)[C@@H](O)[C@]1(C)O
32 µg/mL: Streptococcus pneumoniae [2] | Streptococcus pneumoniae [4] | Streptococcus pneumoniae [7] | Streptococcus pneumoniae [9] | Streptococcus pneumoniae [11] | Streptococcus pneumoniae [12] | Streptococcus pneumoniae [13] | Streptococcus pyogenes [15]
> 32 µg/mL: all other assays above

CC[C@H]1OC(=O)[C@H](C)[C@@H](O[C@H]2C[C@@](C)(OC)[C@@H](O[C@@H]3O[C@H](C)[C@@H](O)[C@H](N(C)C)[C@H]3OC(=O)c3ccccc3)[C@H](C)O2)[C@H](C)[C@@H](O[C@@H]2O[C@H](C)C[C@H](N(C)C)[C@H]2O)[C@@](C)(OC)C[C@@H](C)C(=O)[C@H](C)[C@@H](O)[C@]1(C)O
4 µg/mL: Streptococcus pneumoniae [4]
8 µg/mL: Streptococcus pyogenes [15]
16 µg/mL: Staphylococcus aureus [3] | [5] | Streptococcus pneumoniae [11] | Streptococcus pneumoniae [13] | [16]
32 µg/mL: [6] | Streptococcus pneumoniae [7] | Streptococcus pneumoniae [12] | [14]
> 32 µg/mL: all other assays above

CC[C@H]1OC(=O)[C@H](C)[C@@H](O[C@H]2C[C@@](C)(OC)[C@@H](O[C@@H]3O[C@H](C)[C@@H](O)[C@H](N(C)C)[C@H]3O)[C@H](C)O2)[C@H](C)[C@@H](O[C@@H]2O[C@H](C)C[C@H](N(C)C)[C@H]2O)[C@@](C)(OC)C[C@@H](C)C(=O)[C@H](C)[C@@H](O)[C@]1(C)O
4 µg/mL: Staphylococcus aureus [3] | Streptococcus pneumoniae [11] | [16]
8 µg/mL: [14]
> 32 µg/mL: Streptococcus pyogenes [8] | Staphylococcus aureus [17]
2 µg/mL: Streptococcus pneumoniae [4] | [5] | Streptococcus pneumoniae [9] | Streptococcus pneumoniae [13] | Streptococcus pyogenes [15]
32 µg/mL: Streptococcus pneumoniae [2]
16 µg/mL: all other assays above

CC[C@H]1OC(=O)[C@H](C)[C@@H](O[C@H]2C[C@@](C)(OC)[C@@H](O[C@@H]3O[C@H](C)[C@@H](OCc4ccccc4)[C@H](N(C)C)[C@H]3O)[C@H](C)O2)[C@H](C)[C@@H](O[C@@H]2O[C@H](C)C[C@H](N(C)C)[C@H]2O)[C@@](C)(OC)C[C@@H](C)C(=O)[C@H](C)[C@H]2OC(=O)O[C@@]21C
> 32 µg/mL: Streptococcus pyogenes [8] | [10] | [16] | Staphylococcus aureus [17]
2 µg/mL: Streptococcus pneumoniae [4] | Streptococcus pneumoniae [9] | Streptococcus pyogenes [15]
32 µg/mL: Streptococcus pneumoniae [2] | Streptococcus pneumoniae [7] | Streptococcus pneumoniae [12]
4 µg/mL: Streptococcus pneumoniae [11]
1 µg/mL: Streptococcus pneumoniae [13]
16 µg/mL: all other assays above

CC[C@H]1OC(=O)[C@H](C)[C@@H](O[C@H]2C[C@@](C)(OC)[C@@H](O[C@@H]3O[C@H](C)[C@@H](O)[C@H](N(C)C)[C@H]3OC(=O)c3ccccc3)[C@H](C)O2)[C@H](C)[C@@H](O[C@@H]2O[C@H](C)C[C@H](N(C)C)[C@H]2O)[C@@](C)(OC)C[C@@H](C)C(=O)[C@H](C)[C@H]2OC(=O)O[C@@]21C
1 µg/mL: Streptococcus pneumoniae [4] | Streptococcus pneumoniae [9] | Streptococcus pyogenes [15]
8 µg/mL: [16]
4 µg/mL: [14]
≤ 1 µg/mL: [5]
> 32 µg/mL: Staphylococcus aureus [17]
32 µg/mL: Streptococcus pneumoniae [2] | Streptococcus pyogenes [8] | Streptococcus pneumoniae [12]
16 µg/mL: Streptococcus pneumoniae [7]
2 µg/mL: all other assays above

CC[C@H]1OC(=O)[C@H](C)[C@@H](O[C@H]2C[C@@](C)(OC)[C@@H](O[C@@H]3O[C@H](C)[C@@H](O)[C@H](N(C)C)[C@H]3O)[C@H](C)O2)[C@H](C)[C@@H](O[C@@H]2O[C@H](C)C[C@H](N(C)C)[C@H]2O)[C@@](C)(OC)C[C@@H](C)C(=O)[C@H](C)[C@H]2OC(=O)O[C@@]21C
4 µg/mL: Streptococcus pneumoniae [7]
1 µg/mL: Streptococcus pneumoniae [4] | Streptococcus pneumoniae [13]
> 32 µg/mL: Staphylococcus aureus [17]
2 µg/mL: Streptococcus pneumoniae [9] | Streptococcus pneumoniae [11] | Streptococcus pyogenes [15]
32 µg/mL: Staphylococcus aureus [1] | [10] | [16]
16 µg/mL: all other assays above

CC[C@H]1OC(=O)[C@H](C)[C@@H](O[C@H]2C[C@@](C)(OC)[C@@H](O[C@@H]3O[C@H](C)[C@@H](O)[C@H](N(C)C)[C@H]3OC(=O)c3ccccc3)[C@H](C)O2)[C@H](C)[C@@H](O[C@@H]2O[C@H](C)C[C@H](N(C)C)[C@H]2O)[C@@](C)(OC)C[C@@H](C)C(=O)/C(C)=C/[C@]1(C)O
1 µg/mL: Streptococcus pneumoniae [9] | Streptococcus pyogenes [15]
16 µg/mL: Streptococcus pneumoniae [4]
32 µg/mL: [5] | [6] | [10]
> 32 µg/mL: all other assays above

CC[C@H]1OC(=O)[C@H](C)[C@@H](O[C@H]2C[C@@](C)(OC)[C@@H](O)[C@H](C)O2)[C@H](C)[C@@H](O[C@@H]2O[C@H](C)C[C@H](N(C)C)[C@H]2O)[C@](C)(OC)C[C@@H](C)C(=O)[C@H](C)[C@@H](O)[C@]1(C)O [CLARITHROMYCIN]
32 µg/mL: [16]
8 µg/mL: [14]
4 µg/mL: Staphylococcus aureus [1] | [5] | Streptococcus pyogenes [8]
2 µg/mL: Streptococcus pneumoniae [7]
> 32 µg/mL: Streptococcus pneumoniae [2] | Streptococcus pneumoniae [12] | Staphylococcus aureus [17]
≤ 1 µg/mL: Staphylococcus aureus [3] | [6] | [10] | Streptococcus pyogenes [15]
1 µg/mL: all other assays above

CC[C@H]1OC(=O)[C@H](C)C(=O)[C@H](C)[C@@H](O[C@@H]2O[C@H](C)C[C@H](N(C)C)[C@H]2O)[C@](C)(OC)C[C@@H](C)C(=O)[C@H](C)[C@H]2N(CCCCn3cnc(-c4cccnc4)c3)C(=O)O[C@]12C [TELITHROMYCIN]
> 64 µg/mL: Staphylococcus aureus [17]
2 µg/mL: Streptococcus pyogenes [8]
≤ 2 µg/mL: all other assays above
